# Assay results taken from ChEMBL document CHEMBL4396895, “Identification and Optimization of Novel Cathepsin C Inhibitors Derived from EGFR Inhibitors” (J Med Chem, 2019).
# The source made the active and inactive calls. The calls are words filed in the database; no cut-off is given here.
# Tests used:
# [1] = Intrinsic clearance in mouse liver microsomes assessed per mg protein measured after 60 mins in presence of NADPH by LC-MS/MS analysis; type: ADME, Microsome; details: read-out: CLH
# Dipeptidyl peptidase 1 [2] = target: T1, Dipeptidyl peptidase 1 (Homo sapiens, UniProt P53634); experiment: Inhibition of cathepsin C in human THP1 cells using H-Gly-Phe-AFC as substrate preincubated for 4 hrs followed by substrate addition and measured after 60 mins; type: cell-based
# In short: (§1)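 THP1 or U937 cells, grown in RPMI 1640 with 10% FBS, were seeded at 1.0 × 10^6/mL. They were preincubated with threefold serial dilutions of compound for 4 h at 37 °C. H-Gly-Phe-AFC was then added from a 100 μM solution and fluorescence was read after 60 min at 37 °C. Values are means of at least two experiments.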
# [3] = Oral bioavailability in C57BL/6 mouse at 10 mg/kg by LC-MS/MS analysis; type: ADME, organism-based; details: in vivo
# In short: (§2)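 Male C57BL/6 mice (n = 3) were dosed with a single IV dose of 2 mg/kg or an IP or PO dose of 10 mg/kg. Vehicle: 0.5% Methocel and 0.1% Tween-80 in citrate buffer, pH 3. Blood was drawn by eye puncture at several time points and analysed by LC-MS/MS. Parameters came from noncompartmental analysis of individual animals and are reported as means.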
# Cathepsin S = Cathepsin S (Homo sapiens, UniProt P25774); experiment: Inhibition of recombinant human C-terminal polyhistidine-tagged cathepsin S (Met1 to Ile331 residues) expressed in HEK293 cells using MCA-Arg-Pro-Lys-Pro-Val-Glu-NVAL-Trp-Arg-Lys(DNP)-NH2 as substrate preincubated for 30 mins followed by substrate addition and measured after 30 mins
# In short: (§3)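 Recombinant human cathepsin was preincubated with compound for 30 min at RT, then reacted with substrate for 30 min. CatB and CatL were read with Z-Leu-Arg-AMC (Ex 380/Em 460 nm). CatS was read with MCA-Arg-Pro-Lys-Pro-Val-Glu-Nva-Trp-Arg-Lys(DNP)-NH2 (Ex 320/Em 405 nm). E-64 served as inhibitor control.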
# Cytochrome P450 2C19 = Cytochrome P450 2C19 (Homo sapiens, UniProt P33261); experiment: Inhibition of CYP2C19 (unknown origin); type: ADME
# In short: (§4)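 Tested against recombinant human cytochrome P450 isoforms 1A2, 2D6, 3A4, 2C9 and 2C19.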
# Cytochrome P450 3A4 = Cytochrome P450 3A4 (Homo sapiens, UniProt P08684); experiment: Inhibition of CYP3A4 (unknown origin); type: ADME; in short: as §4
# Mus musculus [4] = experiment: In vivo inhibition of CatC in C57BL/6 mouse blood at 20 mg/kg, po single dose using Gly-Phe-AFC as substrate measured 15 mins post dose for up to 90 mins by fluorescence assay relative to control; details: C57BL/6, Blood
# Dipeptidyl peptidase 1 [5] = target: T1, Dipeptidyl peptidase 1; experiment: Inhibition of cathepsin C in human U937 cells using H-Gly-Phe-AFC as substrate preincubated for 4 hrs followed by substrate addition and measured after 60 mins; type: cell-based; in short: as §1
# Mus musculus [6] = experiment: In vivo inhibition of CatC in po dosed C57BL/6 mouse blood administered twice daily for 6 days using Gly-Phe-AFC as substrate measured up to 90 mins by fluorescence assay; type: functional, organism-based
# In short: (§5)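 C57BL/6 mice (20−25 g; n = 10 per group) received oral doses twice daily at 6.7, 20 or 60 mg/kg for 6 days. The vehicle group got 0.5% Methocel and 0.1% Tween-80 in 100 mM citrate buffer, pH 3. Blood was drawn by eye puncture 14 h after the last dose. Bone marrow was flushed from femurs and tibias with ice-cold RPMI 1640. Cells were lysed in 50 mM Tris pH 7.4, 750 mM NaCl, 1% Triton X-100, sonicated on ice and stored at −80 °C. Lysates were diluted by protein content, with blood diluted 5-fold more than marrow. Kinetics were followed for up to 90 min. Results are % of the vehicle mean.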
# Cytochrome P450 2D6 = Cytochrome P450 2D6 (Homo sapiens, UniProt P10635); experiment: Inhibition of CYP2D6 (unknown origin); type: ADME; in short: as §4
# Mus musculus [7] = experiment: Protection against C57BL/6 mouse model of caerulein-induced acute pancreatitis assessed as reduction in CatC activity at 20 mg/kg, po pretreated twice daily for 6 days followed by caerulein-challenge at 1 hr interval for 8 hrs and measured 1 hr post-last caerulein-challenge
# [8] = Half life in C57BL/6 mouse at 10 mg/kg, ip by LC-MS/MS analysis; type: ADME, organism-based; details: in vivo; in short: as §2
# Cytochrome P450 2C9 = Cytochrome P450 2C9 (Homo sapiens, UniProt P11712); experiment: Inhibition of CYP2C9 (unknown origin); type: ADME; in short: as §4
# Mus musculus [9] = experiment: In vivo inhibition of CatC in po dosed C57BL/6 mouse bone marrow assessed as reduction in proteinase 3 activation administered twice daily for 6 days using aminobenzoyl-Val-Ala-Asp-Cys-Ala-Asp-Gln-ethylenediamine 2,4-dinitrophenyl as substrate measured up to 90 mins by fluorescence assay; type: functional, organism-based; in short: as §5
# [10] = Drug uptake in C57BL/6 mouse kidney at 10 mg/kg, po by LC-MS/MS analysis; type: ADME, organism-based; details: in vivo
# [11] = AUC infinity in C57BL/6 mouse at 2 mg/kg, iv by LC-MS/MS analysis; type: ADME, organism-based; design: dose 2 mg/kg, time infinity, route intravenous; details: in vivo; in short: as §2
# Mus musculus [12] = experiment: In vivo inhibition of CatC in po dosed C57BL/6 mouse bone marrow assessed as reduction in CatG activation administered twice daily for 6 days using N-succinyl-Ala-Ala-Pro-Phe-pNA as substrate measured up to 90 mins by fluorescence assay; type: functional, organism-based; in short: as §5
# [13] = Tmax in C57BL/6 mouse at 10 mg/kg, ip by LC-MS/MS analysis; type: ADME, organism-based; details: in vivo; in short: as §2
# [14] = Tmax in C57BL/6 mouse at 10 mg/kg, po by LC-MS/MS analysis; type: ADME, organism-based; details: in vivo; in short: as §2
# [15] = Drug uptake in C57BL/6 mouse lung at 10 mg/kg, po by LC-MS/MS analysis; type: ADME, organism-based; details: in vivo
# [16] = Toxicity in C57BL/6 mouse assessed as effect on WBC level at 60 mg/kg, po administered twice daily for 6 days; type: organism-based; details: in vivo, 144 h
# [17] = AUC infinity in C57BL/6 mouse at 10 mg/kg, po by LC-MS/MS analysis; type: ADME, organism-based; design: dose 10 mg/kg, time infinity, route oral; details: in vivo; in short: as §2
# Mus musculus [18] = experiment: In vivo inhibition of CatC in po dosed C57BL/6 mouse bone marrow assessed as reduction in neutrophil elastase activation administered twice daily for 6 days using methoxysuccinyl-Ala-Ala-Pro-Val-AMC as substrate measured up to 90 mins by fluorescence assay; type: functional, organism-based; in short: as §5
# Procathepsin L = Procathepsin L (Homo sapiens, UniProt P07711); experiment: Inhibition of recombinant human C-terminal His6-tagged cathepsin L (Glu113 to Val333 and Ala114 to Val333 residues) expressed in mouse myeloma cells using Z-Leu-Arg-AMC as substrate preincubated for 30 mins followed by substrate addition and measured after 30 mins; in short: as §3
# Sequence of Procathepsin L (P07711 whole entry): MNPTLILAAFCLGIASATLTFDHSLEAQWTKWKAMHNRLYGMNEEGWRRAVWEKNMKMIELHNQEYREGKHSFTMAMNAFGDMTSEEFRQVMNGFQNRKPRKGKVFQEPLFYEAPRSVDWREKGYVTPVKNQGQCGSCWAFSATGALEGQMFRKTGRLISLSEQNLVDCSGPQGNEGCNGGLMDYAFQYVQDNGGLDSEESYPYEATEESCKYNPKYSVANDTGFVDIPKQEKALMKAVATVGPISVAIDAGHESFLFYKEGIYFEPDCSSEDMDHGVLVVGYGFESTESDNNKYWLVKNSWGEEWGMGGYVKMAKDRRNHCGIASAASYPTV
# T1 sequence (P53634 25-134 limits assumed): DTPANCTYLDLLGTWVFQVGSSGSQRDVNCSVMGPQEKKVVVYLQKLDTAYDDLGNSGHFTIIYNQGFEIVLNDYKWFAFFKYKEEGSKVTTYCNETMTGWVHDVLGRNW
# T1 sequence (P53634 231-394 limits assumed): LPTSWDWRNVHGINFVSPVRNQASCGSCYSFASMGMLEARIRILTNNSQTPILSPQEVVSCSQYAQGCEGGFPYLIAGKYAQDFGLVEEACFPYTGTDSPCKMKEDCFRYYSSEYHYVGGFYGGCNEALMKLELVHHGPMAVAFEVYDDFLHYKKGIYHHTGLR
# T1 sequence (P53634 395-463 limits assumed): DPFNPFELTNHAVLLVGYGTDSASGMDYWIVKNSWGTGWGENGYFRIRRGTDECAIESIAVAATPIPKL
# Sequence of Cytochrome P450 2D6 (P10635 whole entry): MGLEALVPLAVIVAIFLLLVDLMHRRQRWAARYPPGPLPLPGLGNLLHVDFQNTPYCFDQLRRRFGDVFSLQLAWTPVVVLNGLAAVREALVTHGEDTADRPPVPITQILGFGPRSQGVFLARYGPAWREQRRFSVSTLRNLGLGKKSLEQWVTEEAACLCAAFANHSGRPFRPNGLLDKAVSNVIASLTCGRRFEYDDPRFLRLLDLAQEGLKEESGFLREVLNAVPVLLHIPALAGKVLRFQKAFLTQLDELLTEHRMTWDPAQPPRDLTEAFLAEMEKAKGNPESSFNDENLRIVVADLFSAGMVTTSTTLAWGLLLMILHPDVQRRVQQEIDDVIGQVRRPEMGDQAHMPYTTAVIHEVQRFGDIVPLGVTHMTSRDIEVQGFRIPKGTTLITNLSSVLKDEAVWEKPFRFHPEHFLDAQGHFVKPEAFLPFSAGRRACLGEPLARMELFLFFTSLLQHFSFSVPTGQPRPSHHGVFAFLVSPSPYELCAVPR
# Sequence of Cathepsin S (P25774 whole entry): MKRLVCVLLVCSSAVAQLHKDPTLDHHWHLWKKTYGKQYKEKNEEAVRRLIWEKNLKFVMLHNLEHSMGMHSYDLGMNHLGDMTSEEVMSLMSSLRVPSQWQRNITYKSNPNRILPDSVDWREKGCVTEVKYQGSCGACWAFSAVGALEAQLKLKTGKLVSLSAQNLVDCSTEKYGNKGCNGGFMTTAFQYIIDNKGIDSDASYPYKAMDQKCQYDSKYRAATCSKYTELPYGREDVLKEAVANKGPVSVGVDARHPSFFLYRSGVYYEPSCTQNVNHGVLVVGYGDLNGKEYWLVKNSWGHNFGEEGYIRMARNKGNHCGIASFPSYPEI
# Sequence of Cytochrome P450 2C9 (P11712 whole entry): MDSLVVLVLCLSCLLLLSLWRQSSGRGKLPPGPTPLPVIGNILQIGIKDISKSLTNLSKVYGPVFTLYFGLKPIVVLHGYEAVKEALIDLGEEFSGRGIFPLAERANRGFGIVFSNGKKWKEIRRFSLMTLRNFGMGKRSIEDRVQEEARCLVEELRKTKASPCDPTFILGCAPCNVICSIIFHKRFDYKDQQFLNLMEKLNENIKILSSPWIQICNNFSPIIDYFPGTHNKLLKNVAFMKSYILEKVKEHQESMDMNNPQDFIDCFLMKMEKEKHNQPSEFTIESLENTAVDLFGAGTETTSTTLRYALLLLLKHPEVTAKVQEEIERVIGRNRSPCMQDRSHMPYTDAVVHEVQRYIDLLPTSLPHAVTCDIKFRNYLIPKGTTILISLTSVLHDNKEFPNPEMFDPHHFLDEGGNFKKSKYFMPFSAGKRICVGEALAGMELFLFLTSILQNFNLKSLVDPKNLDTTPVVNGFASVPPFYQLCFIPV
# Sequence of Cytochrome P450 2C19 (P33261 whole entry, canonical isoform): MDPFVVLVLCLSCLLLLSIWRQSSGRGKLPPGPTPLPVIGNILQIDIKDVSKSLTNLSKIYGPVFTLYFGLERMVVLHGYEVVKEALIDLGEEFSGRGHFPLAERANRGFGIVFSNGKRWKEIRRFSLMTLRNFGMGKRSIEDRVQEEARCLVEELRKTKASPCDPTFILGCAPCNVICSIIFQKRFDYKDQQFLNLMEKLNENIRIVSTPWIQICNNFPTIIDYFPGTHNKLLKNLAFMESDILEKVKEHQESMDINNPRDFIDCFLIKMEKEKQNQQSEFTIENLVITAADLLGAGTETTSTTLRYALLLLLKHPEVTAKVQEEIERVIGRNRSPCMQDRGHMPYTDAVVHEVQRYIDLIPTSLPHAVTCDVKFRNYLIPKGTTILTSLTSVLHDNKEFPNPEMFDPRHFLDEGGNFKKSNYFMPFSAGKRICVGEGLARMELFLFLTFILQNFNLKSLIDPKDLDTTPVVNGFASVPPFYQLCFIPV
# Sequence of Cytochrome P450 3A4 (P08684 whole entry): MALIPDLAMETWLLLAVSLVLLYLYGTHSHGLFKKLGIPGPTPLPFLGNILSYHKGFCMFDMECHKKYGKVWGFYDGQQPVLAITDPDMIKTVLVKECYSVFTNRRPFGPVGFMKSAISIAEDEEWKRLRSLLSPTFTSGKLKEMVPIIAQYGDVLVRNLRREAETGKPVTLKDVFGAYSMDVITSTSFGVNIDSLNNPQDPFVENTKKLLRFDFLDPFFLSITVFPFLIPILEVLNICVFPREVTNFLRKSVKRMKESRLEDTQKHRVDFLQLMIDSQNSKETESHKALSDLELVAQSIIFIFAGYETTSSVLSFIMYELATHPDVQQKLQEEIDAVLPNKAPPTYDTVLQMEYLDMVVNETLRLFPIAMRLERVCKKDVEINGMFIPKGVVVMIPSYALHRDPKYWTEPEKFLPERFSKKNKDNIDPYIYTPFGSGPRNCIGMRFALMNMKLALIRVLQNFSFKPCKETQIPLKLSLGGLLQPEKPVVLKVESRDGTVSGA
compound,measurement,setting,value
C=CC(=O)Nc1cc(Oc2nc(Nc3ccc(N4CCN(C)CC4)cc3OC)ccc2N2CCCCC2)ccc1C,microsomal CLint,[1],10.8 µL/min/mg
same,IC50,Dipeptidyl peptidase 1 [2],0.0019 µM
same,inhibition,Dipeptidyl peptidase 1 [2],Dose-dependent effect
same,bioavailability,[3],22.3%
same,IC50,Cathepsin S,> 10 µM
same,IC50,Cytochrome P450 2C19,> 10 µM
same,IC50,Cytochrome P450 3A4,> 10 µM
same,inhibition in vivo at 20 mg/kg,Mus musculus [4],75%
same,IC50,Dipeptidyl peptidase 1 [5],0.0034 µM
same,inhibition,Dipeptidyl peptidase 1 [5],Dose-dependent effect
same,inhibition,Mus musculus [6],Dose-dependent effect
same,IC50,Cytochrome P450 2D6,> 10 µM
same,Activity,Mus musculus [7],Active
same,half-life,[8],71.4 min
same,IC50,Cytochrome P450 2C9,> 10 µM
same,inhibition,Mus musculus [9],Dose-dependent effect
same,Drug uptake,[10],Active
same,AUC(0-inf),[11],1220 ng·h/mL
same,inhibition,Mus musculus [12],Dose-dependent effect
same,Tmax,[13],0 h
same,Tmax,[14],30 min
same,Drug uptake,[15],Active
same,Activity,[16],Non-Toxic
same,AUC(0-inf),[17],1360 ng·h/mL
same,inhibition,Mus musculus [18],Dose-dependent effect
same,IC50,Procathepsin L,3 to 10 µM
